Data set [1] concerns Human immunodeficiency virus 2. As to the kind of experiment: Antiviral activity against HIV2 ROD infected in human C8166 cells assessed as protection against virus-induced cytopathic effect after 3 days by syncytium reduction assay. The data set is classed as functional, organism-based. Conditions: Human immunodeficiency virus 2, ISOLATE ROD, C8166, 72 h. The method, boiled down:
(§1)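 C8166 cells (4 × 10⁵/mL) infected at MOI 0.06 in presence of graded compound concentrations; AZT and GW678248 as drug controls. After 3 days culture, syncytia (multinucleated giant cells) counted under inverted microscope; EC50 taken as concentration blocking 50% syncytium formation. Mean of at least two separate experiments.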

Data set [2] relates to C8166. In words: Cytotoxicity against human C8166 cells assessed as decrease in cell viability by MTT assay. The data set is classed as functional. The essentials:
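Uninfected C8166 cells exposed to compound; viability read by MTT colorimetric assay at A570/630. CC50, the concentration reducing viable cells by 50%, taken from dose-response curve. Mean of at least two separate experiments.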
(Tetrazolium dyes change colour on reduction, which living cells bring about.)

The nature of data set [3]: Therapeutic index, ratio of CC50 for human C8166 cells to EC50 for HIV1 A17 harbouring RT K103N/Y181C mutant infected in human C8166 cells. The data set is classed as cell-based. As to conditions: read-out: Ratio CC50/EC50. The essentials: (§2)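 CC50 from MTT assay on uninfected C8166 cells (A570/630, dose-response curve, 50% viable cell reduction) divided by EC50 from 3-day syncytium reduction assay in C8166 cells (4 × 10⁵/mL) infected at M.O.I 0.06; syncytia scored microscopically. Values are means of at least two separate experiments.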

Data set [4] relates to Human immunodeficiency virus 1. In words: Antiviral activity against wild type HIV1 3B infected in human C8166 cells assessed as protection against virus-induced cytopathic effect after 3 days by syncytium reduction assay. The data set is classed as functional, organism-based. Conditions: Human immunodeficiency virus 1, 3B, C8166, 72 h. The essentials:
as §1
For orientation: Cytopathic effects are the visible damage that an infection or toxin causes in cultured cells.

For data set [5], the system named is Human immunodeficiency virus 1. In words: Antiviral activity against HIV1 A17 harbouring RT K103N/Y181C mutant infected in human C8166 cells assessed as protection against virus-induced cytopathic effect after 3 days by syncytium reduction assay. The data set is classed as functional, organism-based. Conditions: Human immunodeficiency virus 1, A17, C8166, 72 h. The method, boiled down: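 C8166 cells (4 × 10⁵/mL) infected at M.O.I 0.06 in the presence of various compound concentrations; cultured 3 days, syncytia (multinucleated giant cells) scored under inverted microscope; EC50 = concentration blocking syncytia formation by 50%. AZT and GW678248 as drug controls. Mean of at least two separate experiments.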

Data set [6] can be described thus: Therapeutic index, ratio of CC50 for human C8166 cells to EC50 for wild type HIV1 3B infected in human C8166 cells. The data set is classed as cell-based. As to conditions: C8166 cells infected with wild type HIV1 3B, read-out: Ratio CC50/EC50. The essentials: as §2

pEC50: −log10 of the molar value.

The term pEC50 denotes the EC50 on a negative log10 scale, so that one unit is a factor of ten. For orientation: CC50 means the concentration giving 50% cytotoxicity. For `Cc1cc(S(N)(=O)=O)ccc1NC(=O)COc1ccc(Cl)cc1NC(=O)c1cccc(C(F)(F)F)c1`, the figures for the pEC50 in data set [1], in data set [4] and in data set [5] were 4.09, 5.82 and 4.28, respectively. Also, the CC50 in data set [2] was determined as 124 µM. Moreover, the selectivity ratio came out at 2.34 in data set [3] and 82 in data set [6].
On to `Cc1cc(S(N)(=O)=O)ccc1NC(=O)COc1ccc(Cl)cc1NC(=O)c1cc(Cl)cc(Cl)c1`, for which the negative logarithm of the EC50 (pEC50) in data set [1] is 4.74; in data set [4], 9.57; in data set [5], 6.57. In addition, the CC50 in data set [2] came to 72.4 µM. In addition, the selectivity ratio worked out at 268 in data set [3] and 271000 in data set [6].
In the case of `Cc1cccc(C(=O)Nc2cc(Cl)ccc2OCC(=O)Nc2ccc(S(N)(=O)=O)cc2C)c1`, the pEC50 in data set [1] was 4.53; in data set [4], 8.84; in data set [5], 6.34. In addition, the CC50 in data set [2] came to 52.9 µM. Moreover, the selectivity ratio in data set [3] amounted to 115; in data set [6], 36200.
With `Cc1cc(S(N)(=O)=O)ccc1NC(=O)COc1ccc(Cl)cc1NC(=O)c1cccc(F)c1`, the pEC50 in data set [1] is 3.73; in data set [4], 8.45; in data set [5], 5.99. Also, the CC50 in data set [2] came to 243 µM. For the same compound, the selectivity ratio came out at 239 in data set [3] and 68800 in data set [6].
For the compound `Cc1cc(S(N)(=O)=O)ccc1NC(=O)COc1ccc(Cl)cc1NC(=O)c1cccc2ccccc12`, the pEC50 was 4.01 in data set [1], 6.96 in data set [4] and 4.67 in data set [5]. The 50% cytotoxic concentration (CC50) in data set [2] was more than 382 µM. The selectivity ratio is more than 17.7 in data set [3] and more than 3500 in data set [6].
As to `Cc1cc(S(N)(=O)=O)ccc1NC(=O)COc1ccc(Cl)cc1NC(=O)Cc1c(Cl)cccc1Cl`, the pEC50 was 3.80 in data set [1], 3.60 in data set [4] and 3.62 in data set [5]. For the same compound, the CC50 in data set [2] was more than 359 µM. Moreover, the results for the selectivity ratio in data set [3] and in data set [6] were more than 1.49 and more than 2, respectively.
For the compound `Cc1cn([C@H]2C[C@H](N=[N+]=[N-])[C@@H](CO)O2)c(=O)[nH]c1=O` [ZIDOVUDINE], the CC50 in data set [2] worked out at 4910 µM. For the same compound, the values for the selectivity ratio in data set [3] and in data set [6] were 216000 and 422000, respectively.
For the compound `Cc1ccc(C)c(C(=O)Nc2cc(Cl)ccc2OCC(=O)Nc2ccc(S(N)(=O)=O)cc2C)c1`, the pEC50 in data set [1] was 4.56; in data set [4] it was 9.43; in data set [5], 6.85. In data set [2], the CC50 came to 79.7 µM. In addition, the selectivity ratio in data set [3] worked out at 560; in data set [6] it was 213000.
On to `Cc1cc(S(N)(=O)=O)ccc1NC(=O)COc1ccc(Cl)cc1NC(=O)c1ccccc1`, for which the pEC50 in data set [1] is 4.14; in data set [4], 8.44; in data set [5], 5.80. For the same compound, the CC50 in data set [2] is 207 µM. The values for the selectivity ratio in data set [3] and in data set [6] were 130 and 56500, respectively.
As to `Cc1cc(C)cc(C(=O)Nc2cc(Cl)ccc2OCC(=O)Nc2ccc(S(N)(=O)=O)cc2C)c1`, the pEC50 was 4.59 in data set [1], 8.94 in data set [4] and 6.48 in data set [5]. Moreover, the CC50 in data set [2] was 36.5 µM. In addition, the selectivity ratio is 110 in data set [3] and 31300 in data set [6].
For the compound `Cc1cc(S(N)(=O)=O)ccc1NC(=O)COc1ccc(Cl)cc1NC(=O)c1cccc(Cl)c1`, the pEC50 in data set [1] is 4.28; in data set [4] it was 8.50; in data set [5], 5.83. In data set [2], the CC50 is 59.7 µM. Besides, the selectivity ratio in data set [3] is 39.9; in data set [6] it was 18700.
Turning to `Cc1cc(S(N)(=O)=O)ccc1NC(=O)COc1ccc(Cl)cc1NC(=O)c1cc(Br)cc(Br)c1`, the figures for the pEC50 in data set [1], in data set [4] and in data set [5] were 4.25, 7.34 and 5.86, respectively. Besides, in data set [2], the half-maximal cytotoxic concentration (CC50) was 89.7 µM. The selectivity ratio is 64.7 in data set [3] and 1950 in data set [6].

For the origin of these results see ChEMBL document CHEMBL2150921, “Synthesis, structure-activity relationships, and docking studies of N-phenylarylformamide derivatives (PAFAs) as non-nucleoside HIV reverse transcriptase inhibitors” (Eur J Med Chem, 2012).
